# The list is not random: actives were taken first. Their share in the collection is about 2.5%.
# MEKK2wt PB1 HTS: modulators of MEK5 binding to wildtype MEKK2, primary screen, biochemical, multiplex bead flow cytometry, Alexa488-MEK5; Mitogen-activated protein kinase kinase kinase 2 (Homo sapiens), Q9Y2U5; Alexa488-MEK5 binding to MEKK2 WT; actives lie on both sides; binding response (% of control), % at 10 µM; 1.1% of 290,000 active; AID 1531, 2009; in the data active = binding response below about 67% or above about 130%
# MEKK3 PB1 HTS: modulators of MEKK3-MEK5 PB1 binding, primary screen, biochemical, wildtype MEKK3, multiplex bead flow cytometry, Alexa488-MEK5 | AID 1529, 2009 | bead-based flow cytometry, Alexa488-MEK5 binding to MEKK3; actives lie on both sides; 0 = blocked by unlabeled MEK5, 100 = vehicle | binding response (% of control), % at 10 µM | 1.4% of 290,000 active | Mitogen-activated protein kinase kinase kinase 3 (Homo sapiens), Q99759;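 active = binding response more than 3 SD above or below the average of its plate-row segment, actives on both sides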;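 note: Alexa488 bead fluorescence after subtracting the streptavidin-only scavenger bead signal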
# ABCB1 block: ABCB1 efflux pump inhibitors, primary screen, cell-based, multiplex, flow cytometry, ABCG2 counter-screen | ATP-dependent translocase ABCB1 (Homo sapiens), P08183 | CCRF-Adr cells, JC-1 efflux | AID 1326, 2008 | inhibition, % at 6.6 µM | 0.067% of 190,000 active; in the data active = inhibition above about 40%;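 note: 0% = vehicle and 100% = reference inhibitor; higher value means more JC-1 retained so stronger ABCB1 efflux block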
# Target sequence (P08183 whole entry, looked up): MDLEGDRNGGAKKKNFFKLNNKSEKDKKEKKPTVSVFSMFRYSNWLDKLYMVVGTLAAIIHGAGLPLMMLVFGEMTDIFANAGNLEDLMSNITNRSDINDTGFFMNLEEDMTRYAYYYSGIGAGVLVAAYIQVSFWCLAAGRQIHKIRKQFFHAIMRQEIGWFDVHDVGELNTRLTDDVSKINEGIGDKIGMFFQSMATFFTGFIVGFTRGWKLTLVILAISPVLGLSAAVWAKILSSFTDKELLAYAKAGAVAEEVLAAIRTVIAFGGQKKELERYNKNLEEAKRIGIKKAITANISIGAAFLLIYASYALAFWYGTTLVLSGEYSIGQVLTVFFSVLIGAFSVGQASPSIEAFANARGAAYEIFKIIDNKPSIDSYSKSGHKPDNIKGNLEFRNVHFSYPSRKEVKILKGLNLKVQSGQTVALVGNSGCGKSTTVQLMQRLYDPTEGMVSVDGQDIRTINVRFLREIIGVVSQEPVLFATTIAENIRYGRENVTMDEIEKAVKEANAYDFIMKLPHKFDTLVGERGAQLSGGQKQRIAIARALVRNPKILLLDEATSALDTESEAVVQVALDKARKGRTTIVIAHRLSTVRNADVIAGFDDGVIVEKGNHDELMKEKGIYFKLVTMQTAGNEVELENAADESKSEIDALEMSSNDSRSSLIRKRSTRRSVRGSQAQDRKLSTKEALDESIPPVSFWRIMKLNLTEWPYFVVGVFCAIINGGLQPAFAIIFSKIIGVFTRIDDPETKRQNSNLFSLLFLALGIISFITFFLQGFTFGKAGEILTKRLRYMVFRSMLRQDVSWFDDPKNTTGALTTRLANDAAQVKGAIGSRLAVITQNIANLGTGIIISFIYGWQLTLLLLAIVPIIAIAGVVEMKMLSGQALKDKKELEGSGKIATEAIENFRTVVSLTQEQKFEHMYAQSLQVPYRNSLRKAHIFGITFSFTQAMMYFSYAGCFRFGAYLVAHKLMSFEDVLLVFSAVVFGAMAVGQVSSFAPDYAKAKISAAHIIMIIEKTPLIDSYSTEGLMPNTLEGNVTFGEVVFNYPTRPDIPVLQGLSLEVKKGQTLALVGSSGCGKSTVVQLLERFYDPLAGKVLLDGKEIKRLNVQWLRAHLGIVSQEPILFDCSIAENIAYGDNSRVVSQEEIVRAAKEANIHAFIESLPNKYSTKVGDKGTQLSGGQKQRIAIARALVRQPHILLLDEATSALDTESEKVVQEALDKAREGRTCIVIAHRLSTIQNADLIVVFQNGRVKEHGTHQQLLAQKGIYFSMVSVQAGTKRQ
# ABCG2 block: ABCG2 efflux pump inhibitors, primary screen, multiplex with ABCB1, IgMXP3 cells, flow cytometry; 0.1% of 190,000 active; JC-1 efflux; Broad substrate specificity ATP-binding cassette transporter ABCG2 (Homo sapiens), Q9UNQ0; inhibition, % at 6.6 µM;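 active = inhibition above 80%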;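 note: 0% = DMSO and 100% = nicardipine control wells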
#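 Test system: IgMXP3 (ABCG2) plus far-red-tagged CCRF-Adr (ABCB1) cells. Reagent: JC-1 dye as substrate. Timing: 10 min exposure at 25 °C with rotation, no wash. Measured by: flow cytometric JC-1 green MFI at 530 nm. Read-out: percent efflux inhibition, scaled nicardipine 100% to DMSO 0%. Control set: nicardipine and DMSO wells.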
# Efflux pump mplx: inhibitors of Candida efflux pumps in yeast, primary screen, S. cerevisiae, Nile Red, multiplex; S. cerevisiae Candida pump triplex; inhibition, % at 10 µM; 0.44% of 330,000 active; AID 485275, 2010;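 active = plate passing quality check with inhibition over a set limit, or well fluorescence over plate mean plus 4 SD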;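 note: Nile Red retained in pooled yeast measured as flow cytometry median fluorescence; 0% = buffer negative control and 100% = Enniatin B positive control; higher means more Nile Red kept so more efflux inhibition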
# MEKK2 mut-MEK5: MEK5 binding signal on mutant MEKK2 PB1, primary screen, biochemical, multiplex bead flow cytometry, Alexa488-MEK5; Alexa488-MEK5 binding to MEKK2 mutant; percent response, % at 10 µM; 0.35% of 290,000 active; AID 1530, 2009; in the data active = percent response above about 24%, passing the limit was not always enough
# MEKK2wt confirm: modulators of MEK5 binding to wildtype MEKK2, confirmation, biochemical, single concentration, multiplex bead flow cytometry; shares compounds with MEKK3 PB1 HTS; Alexa488-MEK5 binding to MEKK2 WT; actives lie on both sides; binding response (% of control), % at 10 µM; 2.4% of 5,900 active; in the data active = binding response below about 16% or above about 210%; inactive = in between
# MEKK2mut-MEK5: mutant MEKK2 PB1-MEK5 binding signal retest – biochemical, single concentration, multiplex bead flow cytometry, confirmation | shares compounds with MEKK3 PB1 HTS | Alexa488-MEK5 binding to MEKK2 mutant | percent response, % at 10 µM | 2% of 5,900 active; in the data active = percent response mostly above about 71%, no sharp cut-off; inactive = mostly below about 38%;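 note: higher means compound restores mutant binding toward wildtype level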
# MEKK3-MEK5 inh: MEKK3 wild-type PB1 binding to MEK5, inhibitors, confirmation, biochemical, bead multiplex flow cytometry, single concentration, wildtype; shares compounds with MEKK3 PB1 HTS; Alexa488-MEK5 binding to MEKK3; active compounds read low; binding response (% of control), % at 10 µM; 1.8% of 5,900 active; AID 1894, 2009;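 active = binding response below 72% of control, or above a set upper limit, though filed actives all read lower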;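 note: 100% = DMSO only wells and 0% = binding blocked by excess unlabeled MEK5; lower values mean stronger disruption of MEK5 binding to MEKK3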
# The depositor's hits bear a star; . = no result given; [ ] = dose if it differs, or a comment.
SMILES,MEKK2wt PB1 HTS,MEKK3 PB1 HTS,ABCB1 block,ABCG2 block,Efflux pump mplx,MEKK2 mut-MEK5,MEKK2wt confirm,MEKK2mut-MEK5,MEKK3-MEK5 inh
COc1ccccc1NC(=O)c1coc(=O)c(Br)c1,100,107,.,.,0,2,.,.,.
CC1CCN(S(=O)(=O)c2ccc(NC(=O)Cc3ccccc3)cc2)CC1,-5.0*[inhibitor],0.0*[inhibitor],0,1,0,-40,100,-4,99
CC(=O)CC(=O)Nc1ccccc1NC(C)=O,76,65,1,2,0,-16,.,.,.
Cc1[nH]c2ccccc2c1CN1CCC(Cc2ccccc2)CC1,145*,103,0,0,0,30,138,28,107
Cc1ccc(C(=O)CSc2nnc(-c3ccncc3)n2C)cc1,96,101,0,4,0,4,.,.,.
COc1ccc(CC(=O)Nc2cc(C)ccn2)cc1,56,42*[inhibitor],4,14,0,-15,89,1,94
COc1ccc(/C=C/CN2CCCC(C(=O)c3ccc(OC)c(F)c3)C2)cc1 (stereo not drawn),140*,105,1,1,0,20,126,11,104
O=C(NCc1ccco1)c1cccs1,84,77*[inhibitor],0,0,0,-11,100,-1,97
CCCSc1ncnc2sc(C)c(C)c12,8.0*[inhibitor],4.0*[inhibitor],-2,4,0,-46,10*[inhibitor],-37,52*
O=C(O)c1ccccc1/C=N/N1CCN(C2c3ccccc3-c3ccccc32)CC1,68,71*[inhibitor],1,8,0,-36,108,0,105
O=C1/C(=C\c2cccs2)N=C(c2cccs2)N1Nc1ccccc1,64,84,0,0,0,-11,.,.,.
COc1ccc(OC)c(C=NNC(=O)c2ccccc2NS(=O)(=O)c2cccs2)c1,.,.,.,.,0,.,.,.,.
CCCCc1nc(C(N)=O)c2[nH]c(=O)n(-c3ccc(OCC)cc3)c2n1,100,101,.,.,0,-1,.,.,.
CC(Nc1cc(N2CCNCC2)ccc1[N+](=O)[O-])c1ccccc1 (stereo not drawn),132,163*,2,32,0,4,129,28,106
Cc1c(N=C2SCC(=O)N2/N=C/c2ccccc2)c(=O)n(-c2ccccc2)n1C,102,129*,0,-3,0,0,97,0,100
O=C(Nc1nc2nccc(-c3ccccc3)n2n1)c1ccccc1,103,102,.,.,0,3,.,.,.
COCc1[nH][nH]c(=O)c1/C=N/N1CCOCC1,56,40*[inhibitor],0,-1,0,-17,104,5,107
C=CCC(NCc1ccco1)c1ccc(OC)c(OC)c1 (stereo not drawn),-1.0*[inhibitor],0.0*[inhibitor],1,4,0,-16,93,-5,98
C/C=C(\C)C(=O)NCCN1C2=NC[C@@H](C)N2C[C@H]1Cc1ccc(O)cc1,111,102,1,1,0,9,.,.,.
